A selection: hits, their analogues and other compounds. The true share with any hit is near 1.9%.
TbHK1 inh: Trypanosoma brucei hexokinase 1 inhibitors, primary screen, biochemical, G6PDH-coupled NADH absorbance, MLSCN library. hexokinase 1 [Trypanosoma brucei]. recombinant TbHK1, G6PDH-coupled NADH A340. inhibition, % at 10 µM. actives 0.11% (n = 220,000). AID 1430, 2008;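 active means inhibition of 50% or more in the single-dose primary screen; inactive means inhibition below 50%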
Hck Nef HTS: inhibitors of Nef-activated human Hck kinase, primary screen, biochemical, Z-Lyte FRET, 384-well, Hck-YEEI; inhibition, % at 20 µM; AID 463187, 2010; Recombinant Hck-YEEI plus Nef, Z-Lyte FRET kinase assay; actives 0.68% (n = 220,000); Tyrosine-protein kinase HCK (Homo sapiens), P08631;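 active means Hck-Nef kinase inhibition above about 50%, limit read from the data; inactive means inhibition below that limit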
Runt-SMMHC FRET: inhibitors of RUNX1 Runt–CBFb-SMMHC binding, primary screen, biochemical, FRET, Cerulean-Runt, Venus-CBFb-SMMHC, uHTS; Runt-related transcription factor 1 (Homo sapiens) + Core-binding factor subunit beta …; Cerulean-Runt/Venus-CBFb-SMMHC FRET ratio 530/480, 1 h; inhibition, % at 20 µM; actives 0.74% (n = 220,000); AID 1434, 2008;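 active means mean inhibition across duplicate retests at 20 µM reaching about 50%, limit read from the data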;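 further: inhibitors lower the FRET ratio by blocking Runt binding to CBFb-SMMHC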
Runt-CBFb FRET: inhibitors of RUNX1 Runt–CBFb binding, primary screen, biochemical, FRET, Cerulean-Runt, Venus-CBFb, uHTS; Runt-related transcription factor 1 (Homo sapiens) + Core-binding factor subunit beta …; Cerulean-Runt/Venus-CBFb FRET ratio 530/480, 1 h; inhibition, % at 20 µM; actives 0.46% (n = 220,000); AID 1496, 2009;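 active means inhibition over about 50% at 20 µM in the single-dose screen, limit read from the data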
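Buffer or medium: Tris pH 7.5 buffer with BSA. Assay system: Cerulean-labeled Runt domain protein. Amount: each fluorescent fusion protein 100 nM. Read-out basis: loss of energy transfer signal. Incubation: 1 h compound exposure, room temperature. Probe or stimulus: Venus-CBFb binding partner, 100 nM. Detection: FRET, excitation 422 nm, emission at 530 and 480 nm.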
RanGTP-Imp inh: inhibitors of RanGTP-importin-beta interaction, primary screen, biochemical, FRET, CFP-Ran, YFP-importin-beta, homogeneous; cell-free CFP-Ran/YFP-importin-beta FRET ratio; inhibition, % (concentration not given with the values); actives 1.1% (n = 300,000); AID 2216, 2009;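 active means more than half of the replicate wells show a fall in the fluorescence ratio signal beyond about 16%, limit read from the data, passing the limit was not always enough; inconclusive means exactly half of the replicate wells pass the set limit; inactive means fewer than half of replicates pass the limit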
RUNX1 CBFb TR: inhibitors of RUNX1 Runt–CBFb binding, biochemical, TR-FRET; shares compounds with Runt-CBFb FRET; inhibition, % at 20 µM; TR-FRET RUNX1 Runt domain-CBFb binding; actives 20% (n = 480); in the data active means inhibition above about 40%
Of the large screens only hits and unclear results are named; the others gave an inactive call (follow-up assays come after a bar, where shown).

CN1c2ccsc2C(O)=C(C(=S)Nc2ccccc2)S1(=O)=O	Runt-SMMHC FRET 91.3, Runt-CBFb FRET 52.6, RanGTP-Imp inh 89.0 | RUNX1 CBFb TR inactive
Cc1nc2ccc(NC(=O)c3ccc(Cl)c(S(=O)(=O)N(C)c4ccccc4)c3)cc2s1	none
O=C(NCCCN1CCOCC1)c1onc(CSc2ccc(F)c(F)c2)c1C(=O)NCCCN1CCOCC1	none (no result: TbHK1 inh, Hck Nef HTS, Runt-SMMHC FRET, Runt-CBFb FRET)
O=C(NNCc1ccc(O)cc1)c1ccccc1Cl	none (no result: TbHK1 inh, Hck Nef HTS, Runt-SMMHC FRET, Runt-CBFb FRET)
CCOC(=O)c1c(N=CN(C)C)c2cc([N+](=O)[O-])cnc2n1C	RanGTP-Imp inh inconclusive
CCCn1c(=O)c(C(=O)NNC(=O)c2ccccc2Cl)c(O)c2ccccc21	none (no result: TbHK1 inh, Hck Nef HTS, Runt-SMMHC FRET, Runt-CBFb FRET)
CNC(=O)/C(C#N)=C/c1c(N(Cc2ccccc2)Cc2ccccc2)nc2ccccn2c1=O	Runt-SMMHC FRET 89.5, Runt-CBFb FRET 62.6 | RUNX1 CBFb TR inactive
CCN(CC)S(=O)(=O)c1ccc(OC)c(NS(=O)(=O)c2ccc(F)cc2)c1	Runt-CBFb FRET 50.2 | RUNX1 CBFb TR inactive
CCOc1ccccc1N(CC(=O)Nc1ccccc1C(=O)N1CCCC1)S(C)(=O)=O	none (no result: TbHK1 inh, Hck Nef HTS, Runt-SMMHC FRET, Runt-CBFb FRET)
Cc1[nH]c(=S)c(C#N)c(-c2ccco2)c1C(=O)N(C)C	none
COCCNC(=O)c1c(N)n(-c2cccc(C)c2)c2nc3ccccc3nc12	Hck Nef HTS 60, Runt-SMMHC FRET 79, Runt-CBFb FRET 60, RanGTP-Imp inh 97 | RUNX1 CBFb TR inactive
Cc1cc2cc(C)c(NCCNC(=O)c3ccccc3Cl)nc2cc1C	RanGTP-Imp inh inconclusive
Cc1nnc(Sc2cc(NCCO)c([N+](=O)[O-])c3nonc23)s1	Runt-CBFb FRET 52.2 | RUNX1 CBFb TR inactive
O=C1C(=O)N(CCN2CCOCC2)C(c2ccccc2F)/C1=C(\O)c1ccc(S(=O)(=O)N2CCOCC2)cc1 (centres undefined)	none (no result: TbHK1 inh, Hck Nef HTS, Runt-SMMHC FRET, Runt-CBFb FRET)
CN1CCc2c(sc3c2C(=O)NC(c2cccc(OC(=O)c4cccs4)c2)N3)C1 (centres undefined)	Runt-SMMHC FRET 105.5, Runt-CBFb FRET 50.8, RanGTP-Imp inh 139.6 | RUNX1 CBFb TR inactive
COc1cccc(-n2c(N)c(C(=O)Nc3c(C)n(C)n(-c4ccccc4)c3=O)c3nc4ccccc4nc32)c1	none
Cc1cc(NS(=O)(=O)c2c(C(=O)N3CCOCC3)c(C)n(C)c2C)ccc1Br	none (no result: TbHK1 inh, Hck Nef HTS, Runt-SMMHC FRET, Runt-CBFb FRET)
O=C1C=CC(=O)N1N(c1ccccc1)c1ccccc1	Runt-CBFb FRET 71.7 (no result: Runt-SMMHC FRET) | RUNX1 CBFb TR inactive
O=C(Oc1cc2oc(=O)c3c(c2cc1Cl)CCCC3)c1cccs1	Hck Nef HTS 78, Runt-SMMHC FRET 133, Runt-CBFb FRET 76 (not shown: RanGTP-Imp inh) | RUNX1 CBFb TR inactive
CCOC(=O)c1[nH]nc(-c2cc(CC)c(O)cc2O)c1-c1cscn1	Runt-CBFb FRET 60.7 | RUNX1 CBFb TR inactive
CC(C)(C)c1cc(C(=S)N2CCN(CCO)CC2)cc(C(C)(C)C)c1O	Runt-CBFb FRET 51.8, RanGTP-Imp inh inconclusive | RUNX1 CBFb TR inactive
CC(=O)Nc1ccc(S(=O)(=O)Nc2nc3cc4c(cc3nc2Cl)OCCO4)cc1	Hck Nef HTS 89, Runt-SMMHC FRET 75, Runt-CBFb FRET 51 | RUNX1 CBFb TR inactive
Cc1cc(NC(=O)CCC(=O)N(CCC(C)C)C(C(=O)NC2CCCC2)c2ccccc2C)no1 (centres undefined)	none (no result: TbHK1 inh, Hck Nef HTS, Runt-SMMHC FRET, Runt-CBFb FRET)
Nc1nc(NCCCN2CCOCC2)nc(Nc2ccccc2F)c1[N+](=O)[O-]	none
CC(=O)Oc1cc2oc(=O)cc(C)c2cc1Cl	Hck Nef HTS active, Runt-SMMHC FRET 113, Runt-CBFb FRET 79 | RUNX1 CBFb TR inactive
O=C(Nc1nc(-c2cccc3ccccc23)cs1)c1cnccn1	none
OCCN1CCN(C(=S)c2ccc(Cl)cc2)CC1	Runt-CBFb FRET 53.1 | RUNX1 CBFb TR inactive
Cc1ccc(C2OC34CCCCCC3C(C#N)(C(=N)O4)C2(C#N)C#N)cc1 (centres undefined)	Runt-SMMHC FRET 99.0, Runt-CBFb FRET 52.4, RanGTP-Imp inh 33.6 | RUNX1 CBFb TR inactive
COc1ccccc1/C=C/C(=O)NCCc1ccccn1	none (no result: TbHK1 inh, Hck Nef HTS, Runt-SMMHC FRET, Runt-CBFb FRET)
N#Cc1c(N)n(-c2cccc(O)c2)c2nc3ccccc3nc12	Hck Nef HTS 72, Runt-SMMHC FRET 102, Runt-CBFb FRET 73, RanGTP-Imp inh 27 | RUNX1 CBFb TR inactive

Screens deposited in PubChem by several laboratories.
